The values that follow come from ChEMBL document CHEMBL2029249, “N-Methyl-3-(tetrahydro-2H-pyran-4-yl)-2,3,4,9-tetrahydro-1H-carbazole-6-carboxamides as a novel class of cannabinoid receptors agonists with low CNS penetration” (Bioorg Med Chem Lett, 2012).

Converted amounts (≈) assume the structure as drawn.

One may read the Papp A→B as how fast a substance crosses the layer from the apical side. Usually Ki stands for a measure of affinity in units of concentration, obtained from inhibition or displacement. A word on the Emax: it is the size of the effect at its maximum, as opposed to the concentration needed. By EC50 is commonly meant the concentration giving half of the maximal effect. By Kp is commonly meant the ratio of the level in a tissue or fluid to that in plasma or blood. As usually defined, the thermodynamic solubility is solubility found after equilibrating the solid with the medium. By IC50 is commonly meant the concentration at which inhibition is half-maximal. The low end stands for inhibition by little substance, the high end for a need for much substance.

Series [1] in a line: Apparent permeability from apical to basal side of human Caco2 cells at 10 uM. The note with it: Caco-2.
Series [2] in a line: Intrinsic clearance in human liver microsomes at 1 uM in presence of NADPH. The format is ADME, Microsome. Particulars: read-out: CLH. (In general: Liver microsomes are a subcellular fraction often used to study metabolism.)
Series [3] addresses Cannabinoid receptor 2 (Homo sapiens, UniProt P34972). As to the kind of experiment: Binding affinity to human CB2 receptor.
Series [4] addresses T1, Cannabinoid receptor 1 (Homo sapiens, UniProt P21554). As to the kind of experiment: Agonist activity at human CB1 receptor expressed in HEK293 cells assessed as [35S]GTPgamma binding relative to WIN55212-2. The format is functional, cell-based. The gist of the method: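 GTPγ35S binding on membranes from HEK293 EBNA cells stably transfected with cloned human CB1; Emax relative to WIN55,212-2 as reference agonist; means of at least three measurements.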

Series [5] concerns the target T1, Cannabinoid receptor 1. As to the kind of experiment: Agonist activity at human CB1 receptor expressed in HEK293 cells assessed as [35S]GTPgamma binding. Format: functional, cell-based.
In series [6] the target is T1, Cannabinoid receptor 1. In words: Displacement of [3H]CP55940 from human CB1 receptor expressed in HEK293 cells. The format is cell-based.
Series [7] can be described thus: Ratio of drug level in brain to plasma in rat by microdialysis assay.
The nature of series [8]: Thermodynamic solubility of the compound at pH 7.4. Particulars: buffer.
The target in series [9] is Voltage-gated inwardly rectifying potassium channel KCNH2 (Homo sapiens, UniProt Q12809).
Chain of Voltage-gated inwardly rectifying potassium channel KCNH2 (Q12809 whole entry): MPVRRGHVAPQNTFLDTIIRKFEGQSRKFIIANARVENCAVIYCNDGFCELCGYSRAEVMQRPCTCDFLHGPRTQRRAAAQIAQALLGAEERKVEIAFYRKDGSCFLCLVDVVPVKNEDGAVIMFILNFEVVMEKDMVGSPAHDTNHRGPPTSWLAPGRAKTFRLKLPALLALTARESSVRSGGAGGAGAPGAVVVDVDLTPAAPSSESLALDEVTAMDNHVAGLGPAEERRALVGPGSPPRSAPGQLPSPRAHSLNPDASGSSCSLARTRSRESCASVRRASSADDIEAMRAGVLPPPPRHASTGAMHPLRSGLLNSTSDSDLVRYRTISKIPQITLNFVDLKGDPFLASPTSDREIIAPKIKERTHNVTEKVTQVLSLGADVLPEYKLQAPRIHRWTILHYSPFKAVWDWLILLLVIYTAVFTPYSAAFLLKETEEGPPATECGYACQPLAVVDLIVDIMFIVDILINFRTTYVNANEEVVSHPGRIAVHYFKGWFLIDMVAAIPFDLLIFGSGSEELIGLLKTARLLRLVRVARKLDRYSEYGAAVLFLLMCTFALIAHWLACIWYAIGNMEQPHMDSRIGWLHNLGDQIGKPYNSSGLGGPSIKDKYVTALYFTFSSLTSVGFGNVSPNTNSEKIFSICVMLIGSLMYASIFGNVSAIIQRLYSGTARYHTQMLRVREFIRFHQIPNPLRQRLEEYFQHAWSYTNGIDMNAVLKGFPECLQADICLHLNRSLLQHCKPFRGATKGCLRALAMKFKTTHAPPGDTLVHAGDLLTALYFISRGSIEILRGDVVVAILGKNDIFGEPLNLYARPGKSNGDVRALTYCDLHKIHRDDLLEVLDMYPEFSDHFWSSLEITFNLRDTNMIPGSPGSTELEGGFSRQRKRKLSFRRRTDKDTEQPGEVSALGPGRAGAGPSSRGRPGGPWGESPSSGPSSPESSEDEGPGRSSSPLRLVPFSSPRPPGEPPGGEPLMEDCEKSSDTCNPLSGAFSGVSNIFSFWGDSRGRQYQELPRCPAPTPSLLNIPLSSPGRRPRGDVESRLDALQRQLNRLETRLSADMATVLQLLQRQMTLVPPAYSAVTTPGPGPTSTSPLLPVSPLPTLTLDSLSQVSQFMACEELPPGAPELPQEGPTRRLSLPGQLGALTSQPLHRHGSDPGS

Chain of Cannabinoid receptor 2 (P34972 whole entry): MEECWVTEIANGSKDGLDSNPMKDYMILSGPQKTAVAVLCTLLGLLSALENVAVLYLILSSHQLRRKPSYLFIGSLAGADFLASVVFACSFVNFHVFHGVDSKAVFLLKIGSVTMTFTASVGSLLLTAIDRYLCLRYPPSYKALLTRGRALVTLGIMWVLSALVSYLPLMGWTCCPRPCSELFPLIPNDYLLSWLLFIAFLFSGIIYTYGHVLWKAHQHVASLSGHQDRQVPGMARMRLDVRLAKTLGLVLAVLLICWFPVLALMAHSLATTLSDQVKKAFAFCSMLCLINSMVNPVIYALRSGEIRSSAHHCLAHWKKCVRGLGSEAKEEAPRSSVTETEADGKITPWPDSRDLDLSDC
T1 sequence (P21554 whole entry): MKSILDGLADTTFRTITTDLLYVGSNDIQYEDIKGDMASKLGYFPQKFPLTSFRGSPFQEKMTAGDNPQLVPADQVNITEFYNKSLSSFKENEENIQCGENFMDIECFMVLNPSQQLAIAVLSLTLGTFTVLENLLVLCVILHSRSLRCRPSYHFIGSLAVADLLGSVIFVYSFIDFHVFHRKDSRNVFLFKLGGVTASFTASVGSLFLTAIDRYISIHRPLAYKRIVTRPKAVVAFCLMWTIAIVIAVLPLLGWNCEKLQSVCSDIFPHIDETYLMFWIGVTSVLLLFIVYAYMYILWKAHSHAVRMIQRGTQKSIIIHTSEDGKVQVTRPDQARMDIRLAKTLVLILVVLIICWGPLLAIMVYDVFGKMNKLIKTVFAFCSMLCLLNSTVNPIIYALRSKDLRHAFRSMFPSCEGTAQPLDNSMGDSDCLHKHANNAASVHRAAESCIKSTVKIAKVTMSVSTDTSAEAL

Regarding `CN(CC(=O)NC1CC1)C(=O)c1ccc2c(c1)c1c(n2C)CC[C@@H](C2CCOCC2)C1`, the Papp A→B at 10 µM in series [1] stood at 27 ×10⁻⁶ cm/s. For the same molecule, the microsomal CLint at 1 µM in series [2] is 30 µL/min/mg. Besides, the Ki came out at 21.5 nM in series [3] and 24.5 nM in series [6]. Further, the Emax in [4] was 116%. In series [5], the EC50 worked out at 39.9 nM. Moreover, the Kp in series [7] stood at 0.024. Also, in series [8], the solubility (thermodynamic) is 86 µM (≈ 36.4 µg/mL).
`CN(CC(=O)NC1CC1)C(=O)c1ccc2c(c1)c1c(n2C)CCC(C2CCOCC2)C1` (racemic): the microsomal CLint at 1 µM in series [2] was 37 µL/min/mg. Besides, the Ki in series [3] was 26.3 nM. Further, the Emax in [4] came to 121%. Further, the thermodynamic solubility in [8] was 108 µM (≈ 45.7 µg/mL).
In the case of `CCN(CCCC(=O)NC1CC1)C(=O)c1ccc2c(c1)c1c(n2C)CCC(C2CCOCC2)C1` (configuration not stated), the microsomal CLint at 1 µM in series [2] was 143 µL/min/mg. Also, the Emax in series [4] turned out to be 114%. Further, the EC50 in series [5] was 2.9 nM. This molecule had a solubility (thermodynamic) in series [8] of 224 µM (≈ 104 µg/mL).
`CN(CCCC(=O)NCCF)C(=O)c1ccc2c(c1)c1c(n2C)CC[C@@H](C2CCOCC2)C1`: the microsomal CLint at 1 µM in series [2] was determined as 50 µL/min/mg. The Emax in series [4] worked out at 108%. For the same molecule, the EC50 in series [5] was determined as 12.9 nM. Further, the Kp in [7] turned out to be 0.02. The molecule also returned a solubility (thermodynamic) in series [8] of 470 µM (≈ 215 µg/mL).
In the same order, the values of `CN(CCCC(=O)NC1COC1)C(=O)c1ccc2c(c1)c1c(n2C)CC[C@@H](C2CCOCC2)C1` are 29 µL/min/mg, 116%, 43.7 nM, 0.019 and 1670 µM (≈ 781 µg/mL).
On to `CCS(=O)(=O)n1c2c(c3cc(C(=O)N4CCC(C)CC4)ccc31)CN(C1CCOCC1)CC2`, for which the Papp A→B at 10 µM in [1] is 13 ×10⁻⁶ cm/s. Moreover, in series [4], the Emax stood at 120%. In addition, in [7], the Kp is 0.07. In [8], this molecule yielded a thermodynamic solubility above 1030 µM.
Consider `CCN(CC(=O)NC1CC1)C(=O)c1ccc2c(c1)c1c(n2C)CC[C@H](C2CCOCC2)C1`, for which the Emax in [4] came out at 106%. Further, the EC50 in series [5] was determined as 24.2 nM. The molecule also came in with a Ki in series [6] of 17.3 nM. The thermodynamic solubility in [8] turned out to be 49 µM (≈ 21.4 µg/mL).
`CCNC(=O)CC[C@@H](CO)N(C)C(=O)c1ccc2c(c1)c1c(n2C)CC[C@@H](C2CCOCC2)C1`: the microsomal CLint at 1 µM in series [2] stood at 21 µL/min/mg. Also, in series [4], the Emax was 126%. Also, the Kp in series [7] was found to be 0.011.
`CN(CCCC(=O)NC1CC1)C(=O)c1ccc2c(c1)c1c(n2C)CCC(C2CCOCC2)C1` (configuration not stated): in series [2], the microsomal CLint at 1 µM was 73 µL/min/mg. The maximal effect (Emax) in series [4] was found to be 113%. The same molecule had a thermodynamic solubility in [8] of 444 µM (≈ 201 µg/mL).
For `CN(C(=O)c1ccc2c(c1)c1c(n2C)CC[C@@H](C2CCOCC2)C1)[C@H](CO)CCC(=O)NCCF`, in series [1], the Papp A→B at 10 µM turned out to be 0.11 ×10⁻⁶ cm/s. For the same molecule, the microsomal CLint at 1 µM in [2] was 27 µL/min/mg. Besides, the Emax in [4] turned out to be 118%. The concentration for half-maximal inhibition (IC50) in series [9] was above 33000 nM. Also, the Kp in series [7] was 0.025. This molecule also yielded a solubility (thermodynamic) in series [8] of 1310 µM (≈ 639 µg/mL).
Turning to `CCCCCOc1ccc(C(=O)c2cccc3ccccc23)c2ccccc12`, the Emax in series [4] was 112%. Further, the Kp in series [7] stood at 0.29.
For `CNC(=O)CCCN(C)C(=O)c1ccc2c(c1)c1c(n2C)CC[C@H](C2CCOCC2)C1`, in series [2], the microsomal CLint at 1 µM came to 31 µL/min/mg. The molecule also displayed a Ki in [6] of 576 nM. The molecule further displayed a thermodynamic solubility in [8] of 1070 µM (≈ 455 µg/mL).
Regarding `CCN(CC(=O)NCCF)C(=O)c1ccc2c(c1)c1c(n2C)CC[C@@H](C2CCOCC2)C1`, the microsomal CLint at 1 µM in series [2] came to 33 µL/min/mg. For the same molecule, in series [4], the maximum response (Emax) was determined as 107%. Also, the EC50 in [5] was 9.8 nM. The Kp in series [7] came out at 0.068. Also, in series [8], the solubility (thermodynamic) worked out at 71 µM (≈ 31.5 µg/mL).
As to `CCN(CC(=O)NC1CC1)C(=O)c1ccc2c(c1)c1c(n2C)CCC(C2CCOCC2)C1` (racemic), the microsomal CLint at 1 µM in series [2] amounted to 53 µL/min/mg. In addition, the Emax in series [4] was found to be 106%. For the same molecule, in series [8], the thermodynamic solubility was determined as 36 µM (≈ 15.8 µg/mL).
Consider `Cc1c(C(=O)c2cccc3ccccc23)c2cccc3c2n1[C@H](CN1CCOCC1)CO3` [WIN-552122], for which, in series [7], the Kp amounted to 2.3. The same molecule registered a thermodynamic solubility in [8] of 2 µM (≈ 0.853 µg/mL).
For the molecule `CNC(=O)CC[C@@H](CO)N(C)C(=O)c1ccc2c(c1)c1c(n2C)CC[C@@H](C2CCOCC2)C1`, the apical-to-basolateral permeability (Papp A→B) at 10 µM in series [1] came to 0.15 ×10⁻⁶ cm/s. Besides, in series [2], the microsomal CLint at 1 µM was 15 µL/min/mg. For the same molecule, in [4], the Emax stood at 124%. This molecule came in with an IC50 in [9] above 33000 nM. In addition, the Kp in series [7] is below 0.02. The solubility (thermodynamic) in series [8] is above 3000 µM.
The molecule `CN(CCC(=O)NC1CC1)C(=O)c1ccc2c(c1)c1c(n2C)CCC(C2CCOCC2)C1` (configuration not stated) had a solubility (thermodynamic) in series [8] of 523 µM (≈ 229 µg/mL).
As to `CN(CC(=O)NC1CC1)C(=O)c1ccc2c(c1)c1c(n2C)CC[C@H](C2CCOCC2)C1`, the microsomal CLint at 1 µM in [2] came to 38 µL/min/mg. Moreover, the Ki in series [3] is 49.1 nM; in series [6], 177 nM. The Emax in series [4] came out at 111%. Besides, the EC50 in series [5] was 446 nM. In addition, the thermodynamic solubility in series [8] was determined as 63 µM (≈ 26.7 µg/mL).
For the molecule `Cn1c2c(c3cc(C(=O)NCCCC(=O)NC4CC4)ccc31)CC(C1CCOCC1)CC2` (configuration not stated), the microsomal CLint at 1 µM in series [2] is 47 µL/min/mg. Moreover, the IC50 in [9] was above 31000 nM. The thermodynamic solubility in series [8] amounted to 1 µM (≈ 0.438 µg/mL).
For the molecule `CCN(CCCC(=O)NCCO)C(=O)c1ccc2c(c1)c1c(n2C)CC[C@@H](C2CCOCC2)C1`, the microsomal CLint at 1 µM in [2] came to 38 µL/min/mg. The Emax in series [4] came out at 113%. Also, the IC50 in series [9] is above 33000 nM. For the same molecule, the Kp in series [7] is below 0.02. This molecule came in with a thermodynamic solubility in series [8] of 760 µM (≈ 357 µg/mL).
For the molecule `CN(CCCC(=O)NCC#N)C(=O)c1ccc2c(c1)c1c(n2C)CC[C@@H](C2CCOCC2)C1`, the microsomal CLint at 1 µM in series [2] came out at 42 µL/min/mg. In addition, the Emax in series [4] stood at 110%. The molecule also had a thermodynamic solubility in [8] of 300 µM (≈ 135 µg/mL).
With `CN(CCCC(=O)NCCO)C(=O)c1ccc2c(c1)c1c(n2C)CC[C@@H](C2CCOCC2)C1`, the microsomal CLint at 1 µM in series [2] amounted to 17 µL/min/mg. In addition, in series [4], the Emax was determined as 120%. The molecule also registered a solubility (thermodynamic) in [8] of 2490 µM (≈ 1130 µg/mL).
For `CONC(=O)CCCN(C)C(=O)c1ccc2c(c1)c1c(n2C)CC[C@@H](C2CCOCC2)C1`, in [2], the microsomal CLint at 1 µM was 36 µL/min/mg. In addition, the Emax in series [4] was 104%. Moreover, the IC50 in [9] is above 33000 nM. For the same molecule, in series [8], the solubility (thermodynamic) was determined as 1330 µM (≈ 587 µg/mL).
In the case of `CCN(CC(=O)NC1CC1)C(=O)c1ccc2c(c1)c1c(n2C)CC[C@@H](C2CCOCC2)C1`, the Papp A→B at 10 µM in [1] was 23 ×10⁻⁶ cm/s. In addition, the microsomal CLint at 1 µM in [2] was 36 µL/min/mg. Further, the Emax in [4] came out at 106%. Further, the EC50 in [5] turned out to be 1.9 nM. In series [6], this molecule returned a Ki of 4.2 nM. The Kp in series [7] is 0.09. In series [8], the solubility (thermodynamic) was 30 µM (≈ 13.1 µg/mL).
On to `CNC(=O)CCCN(C)C(=O)c1ccc2c(c1)c1c(n2C)CCC(C2CCOCC2)C1` (racemic), for which, in series [2], the microsomal CLint at 1 µM is 27 µL/min/mg. In addition, the Emax in [4] was found to be 121%. For the same molecule, the solubility (thermodynamic) in series [8] was found to be 1550 µM (≈ 660 µg/mL).
